# Sampled rows, rich in hits. Any-hit rate of the full collection: about 2.1%.
# bCat nuc transl: modulators of beta-catenin nuclear translocation | nuclear translocation activity, % at 5 µM | actives 0.3% (n = 190,000) | HeLa beta-catenin nuclear translocation, immunofluorescence imaging;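 active = nuclear translocation activity above 50% at 5 µM, with a well cell count of 50 or more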;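 also: per-cell ratio of nuclear to cytoplasmic median beta-catenin stain intensity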
#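 System: HeLa cells, endogenous beta-catenin; compound dosing: 5 µM primary single dose, 0.1% DMSO, 0.02–20 µM confirmation series; incubation: 24 h compound exposure at 37°C, 5% CO2; signal: beta-catenin immunofluorescence imaging with DAPI; evaluation: % activation, nuclear-to-cytoplasmic median beta-catenin signal ratio per cell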
# ABCG2 block: blocks JC-1 efflux by human ABCG2 transporter | Q9UNQ0 | actives 0.1% (n = 190,000) | AID 1325 | inhibition, % at 6.6 µM | IgMXP3 cells, flow cytometry;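 active = inhibition above 80%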
#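 material = IgMXP3 (ABCG2) plus far-red-tagged CCRF-Adr (ABCB1) cells | amount = 3 million cells/mL, equal mix of both lines | also added = JC-1 transporter substrate | dosing = one concentration, 6.6 µM final | schedule = 10 min at 25 °C | measured by = flow cytometric JC-1 green MFI at 530 nm | read-out basis = percent efflux inhibition, scaled nicardipine 100% to DMSO 0%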
# Arbovirus inh: blocks arbovirus infection; arbovirus infection cell-based antiviral screen; inhibition, % at 10 µM; AID 1251; actives 0.37% (n = 200,000); in the data active = inhibition above about 30%
# MT stabilizer: stabilizes microtubules in HeLa cells. AID 2205. HeLa tubulin immunostaining HCS, 24 h; share of cells brighter than vehicle mean+2SD. actives 0.83% (n = 200,000). % tubulin-high responders, % at 10 µM;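 active = plate Z-score above 3 for both tubulin-high and condensed-nucleus cell shares, with cell loss under 80%, at 10 µM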;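 also: anti alpha tubulin signal scored within the nucleus-defined area of each cell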
# ABCB1 block: blocks JC-1 efflux by human ABCB1 transporter. P08183. actives 0.067% (n = 190,000). AID 1326. CCRF-Adr cells, flow cytometry. inhibition, % at 6.6 µM; in the data active = inhibition above about 40%;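 also: higher value means more JC-1 retained so stronger ABCB1 efflux block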
# Target sequence (P08183 whole entry, looked up): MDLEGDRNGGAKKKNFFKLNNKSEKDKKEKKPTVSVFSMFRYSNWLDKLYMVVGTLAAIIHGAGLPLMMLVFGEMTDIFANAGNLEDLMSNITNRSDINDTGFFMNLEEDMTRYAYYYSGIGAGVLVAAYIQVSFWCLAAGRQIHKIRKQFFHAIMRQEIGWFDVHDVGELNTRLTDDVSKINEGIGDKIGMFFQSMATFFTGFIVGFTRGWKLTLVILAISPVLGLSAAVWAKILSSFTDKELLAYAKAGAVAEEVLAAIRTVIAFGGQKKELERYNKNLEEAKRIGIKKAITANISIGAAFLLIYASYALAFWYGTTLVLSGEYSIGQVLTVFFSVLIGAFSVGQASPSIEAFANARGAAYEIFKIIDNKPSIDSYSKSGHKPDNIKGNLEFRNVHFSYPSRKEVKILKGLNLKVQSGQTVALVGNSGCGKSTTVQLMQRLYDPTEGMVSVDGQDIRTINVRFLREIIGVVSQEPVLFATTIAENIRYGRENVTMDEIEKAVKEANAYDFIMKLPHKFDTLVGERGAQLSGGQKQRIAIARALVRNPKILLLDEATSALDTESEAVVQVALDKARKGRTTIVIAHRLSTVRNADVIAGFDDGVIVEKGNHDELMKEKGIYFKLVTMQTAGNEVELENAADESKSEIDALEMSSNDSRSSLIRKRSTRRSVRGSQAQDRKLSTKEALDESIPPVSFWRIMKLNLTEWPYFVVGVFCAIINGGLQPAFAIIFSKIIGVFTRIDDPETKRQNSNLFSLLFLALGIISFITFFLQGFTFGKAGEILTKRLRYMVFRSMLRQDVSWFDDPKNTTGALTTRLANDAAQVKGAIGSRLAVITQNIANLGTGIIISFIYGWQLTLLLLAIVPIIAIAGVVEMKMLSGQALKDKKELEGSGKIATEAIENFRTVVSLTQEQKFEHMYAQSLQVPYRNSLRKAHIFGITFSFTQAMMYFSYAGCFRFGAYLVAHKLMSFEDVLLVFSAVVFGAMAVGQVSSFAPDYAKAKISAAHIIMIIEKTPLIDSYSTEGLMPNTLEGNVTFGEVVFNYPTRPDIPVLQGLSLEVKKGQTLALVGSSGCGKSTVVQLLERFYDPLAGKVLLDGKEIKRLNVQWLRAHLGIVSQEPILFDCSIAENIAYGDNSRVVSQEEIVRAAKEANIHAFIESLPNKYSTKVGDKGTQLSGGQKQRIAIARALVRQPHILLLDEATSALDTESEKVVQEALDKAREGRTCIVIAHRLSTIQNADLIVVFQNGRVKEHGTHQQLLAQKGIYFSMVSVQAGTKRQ
# Autophagy HCS: autophagy modulation, high-content screen; MEF GFP-LC3 puncta imaging; test concentration mostly 10 µM; actives 0.98% (n = 190,000); calls only at 10 µM (by protocol);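 active = percentage of spot-positive cells more than 3 SD above its plate mean, without a fluorescence outlier flag or 80% toxicity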
# Numbers stand for hits; - = inactive; . = no result shown; + = active, no number.
SMILES,bCat nuc transl,ABCG2 block,Arbovirus inh,MT stabilizer,ABCB1 block,Autophagy HCS
CN1/C(=C\C=C2/C(=O)Oc3ccccc3C2=O)C(C)(C)c2ccccc21,-,-,-,-,-,+
Cc1ccc(Cc2cnc(NC(=O)/C(C#N)=C/c3ccc(-c4ccccc4[N+](=O)[O-])o3)s2)cc1,-,-,-,-,-,+
O=C(N/N=C\c1cccc(Cl)c1)c1n[nH]c2c1CCCC2,-,-,-,-,-,-
Cc1ccc(NC(=S)N(CCCN2CCCC2)Cc2cccn2Cc2ccc(Cl)cc2)cc1C,-,-,-,-,-,-
CCn1cc(C(=O)N2CCc3ccccc3C2)c(=O)c2cc(S(=O)(=O)N3CCCCC3)ccc21,-,-,-,-,-,+
O=C(O)CS(=O)CC(=O)Nc1cccc(C(F)(F)F)c1 (stereo not given),-,-,-,-,-,-
CC(=O)NC(Cc1ccccc1C)C(=O)NC1CCN(C(=O)c2ccc(C)cc2)CC1 (stereo not given),-,-,-,-,-,+
CCOC(=O)N1CCC(Nc2c(Nc3cccc(CC)c3)c(=O)c2=O)CC1,-,-,36,-,-,-
O=C(NC(NC(=S)Nc1cccc(C(=O)O)c1)C(Cl)(Cl)Cl)OCc1ccccc1 (stereo not given),-,-,-,-,-,-
Cc1nc2c3cc(F)ccc3n(CCN3CCCCC3)c2s1,-,-,-,14.5,-,-
Cc1cc(C)c(C)c(S(=O)(=O)N2CCNCC2)c1C,-,-,-,-,-,+
CCOC(=O)N1CCN(C(=O)c2ccc(CS(=O)(=O)c3c(Cl)cccc3Cl)o2)CC1,-,-,-,-,-,-
CCOC(=O)c1ccccc1NS(=O)(=O)c1ccc(OCC)cc1,.,-,-,-,-,+
Cc1nc2c3cc(F)ccc3n(Cc3ccccc3F)c2s1,-,-,-,26.6,-,-
Cn1nc(-c2ccccc2)c(C(=O)Nc2ccc(Cl)cc2)c1Cl,.,-,-,-,-,-
COc1ccccc1OCCC(=O)OCC(=O)Nc1ccc(S(=O)(=O)N2CCOCC2)cc1,-,-,-,-,-,-
FC(F)(F)c1ccc2c(c1)NCC1CCCN21 (stereo not given),-,-,-,-,-,+
O=C(Cn1c2ccccc2c(=O)c2ccccc21)N/N=C/c1cc([N+](=O)[O-])ccc1N1CCCCC1,-,-,-,-,-,+
C[C@@H]1CC[C@@]2(O[C@H](CCO)C[C@@H](O)[C@@H]2O)O1,-,-,-,-,-,-
Cc1ccc(S(=O)(=O)NNC2CC(=O)N(c3ccc(Br)cc3)C2=O)cc1 (stereo not given),-,-,-,-,-,+
Cc1ccc(-c2nc3ccc([N+](=O)[O-])cc3[nH]2)cc1,-,-,-,-,-,-
CCOC(=O)N1CCN(c2c(NCc3cccs3)c(=O)c2=O)CC1,.,-,-,20,-,-
Cc1c(/C=N\NC(=O)C2COc3ccccc3O2)c2ccccc2n1C (stereo not given),58,-,-,-,-,-
Cc1cccc(NC(=S)NC2CC3CCC(C2)N3Cc2ccco2)c1C (stereo not given),-,-,-,-,-,-
CC(=O)OCC1OC(n2ncc(=O)n(Cc3ccccc3)c2=O)C(OC(C)=O)C1OC(C)=O (stereo not given),-,-,-,-,-,-
SMILES,bCat nuc transl,ABCG2 block,Arbovirus inh,MT stabilizer,ABCB1 block,Autophagy HCS
FC(F)(F)c1ccccc1NC(=S)N1CCc2ccccc2C1,-,-,-,-,-,+
COc1cc2c(cc1OC)C(c1cc([N+](=O)[O-])ccc1O)NCC2 (stereo not given),-,-,-,-,-,-
CCC1=C2CC[C@H]3C(=O)N(c4ccccc4)C(=O)[C@H]3[C@H]2[C@@]2(C)C(=NCc3ccccc3)OC(=O)N2C1=O,-,.,.,.,.,.
COc1ccc(/C=C/c2ccncc2)cc1OC,-,-,-,-,-,-
COc1cc(/C=C/C(=O)Nc2nc3ccc(S(=O)(=O)N(C)C)cc3s2)cc(OC)c1OC,-,-,-,-,-,-
O=C(CSc1nnc2c3ccccc3c3ccccc3c2n1)Nc1ccccc1,-,-,-,-,-,+
O=C(N/N=C\c1cc([N+](=O)[O-])ccc1N1CCCC1)c1ccccn1,-,-,-,-,-,-
COCCN1Cc2cccc(C(=O)N3CCN(c4cc(C)ccc4C)CC3)c2C1=O,.,-,-,-,-,-
CN1CCCN(c2ncnc3scc(-c4ccc(F)cc4)c23)CC1,-,-,-,-,-,-
COc1ccc(OC(C)C(=O)Nc2cccc([N+](=O)[O-])c2)cc1 (stereo not given),-,-,-,-,-,-
O=C(O)c1ccccc1CSc1ccccn1,-,-,32,-,-,-
Cc1cccc2cc3c(N)c(C(=O)Nc4ccc(N5CCOCC5)cc4)sc3nc12,-,-,-,-,-,-
Cc1ccc(/C=N/NC(=O)c2n[nH]c3c2CCCC3)cc1,57.9,.,.,.,.,.
CCOc1ccc(S(=O)(=O)N(C)c2ccc(OCC(=O)OCc3c(C)noc3C)cc2)cc1,.,-,-,-,-,-
CCCN1Cc2cccc(C(=O)N3CCN(c4cc(Cl)ccc4C)CC3)c2C1=O,.,-,47,-,-,-
Cc1nc2c3cc(F)ccc3n(Cc3ccccc3)c2s1,-,-,-,28.0,-,-
O=C(Nc1cccc(NC(=O)c2ccc(-c3ccc(Br)cc3)o2)c1)c1ccccc1,-,-,-,18,-,-
CCOc1ccc(NC(=O)c2cn(CC(C)C)c(=O)c3c2c2ccccc2n3C)cc1,-,-,-,-,-,+
CSc1nnc2c3cc(F)ccc3n(Cc3ccccc3)c2n1,-,.,.,.,.,.
O=C(N/N=C/c1cccs1)c1n[nH]c2c1CCCC2,-,.,.,.,.,.
Cn1c(=O)cc(NCc2ccccc2)[nH]c1=O,-,-,-,-,-,-
O=C1CC(=O)N(Cc2ccco2)C(=O)N1,-,-,34.1,-,-,-
COc1ccc2c(Cl)c(C(=O)N/N=C/c3c(C)[nH]c4ccccc34)sc2c1,77.5,-,-,21.5,-,-
COc1ccccc1Oc1coc2c(CN3CCOCC3)c(O)ccc2c1=O,-,.,.,.,.,.
COC(=O)C1=C(C)N(Cc2ccccc2)C(=O)N[C@H]1c1cccc(C(F)(F)F)c1,-,.,.,.,.,.
SMILES,bCat nuc transl,ABCG2 block,Arbovirus inh,MT stabilizer,ABCB1 block,Autophagy HCS
O=C(Nc1ccc(N2CCOCC2)cc1)C1(c2ccc(Cl)cc2)CCC1,-,-,-,9.9,-,-
Cc1cccc(C)c1OCC(O)CN1CCC(CN2C(=O)c3cccc4cccc(c34)C2=O)CC1 (stereo not given),-,-,-,-,-,+
Cc1nc(Nc2ccccc2)sc1C(=O)c1ccccc1,-,.,.,.,.,.
O=C(Nc1ccccc1C(=O)O)c1cccc(NC(=O)c2ccc(Br)o2)c1,-,-,32.0,-,-,-
Cc1ccc([N+](=O)[O-])cc1S(=O)(=O)N1CCNCC1,-,-,-,-,-,-
COc1ccc(NC(=S)N(CCCN2CCCC2)Cc2cccn2Cc2ccc(Cl)cc2)cc1Cl,-,-,-,60,-,+
Cc1ccc(C)c(-n2c(Cc3cc(=O)[nH]c(=O)[nH]3)nnc2SCC(=O)NCc2ccco2)c1,.,.,.,-,.,-

# Compound activity (PubChem BioAssay)
